In one assay the test system is Plasmodium falciparum. The assay is described as follows: Antimalarial activity against chloroquine-resistant Plasmodium falciparum K1. The class given is functional, organism-based.
Assay [1] is described as follows: Induction of heme alkylation of Fe(II) heme assessed as loss of heme at 10 uM in presence of 50% ACN-H2O with excess sodium dithionite under argon at 20 degC by spectrophotometry. The essentials: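 Fe(II) heme (10 μM final; hemin reduced by excess sodium dithionite) in 50% ACN-water under continuous argon, 20°C, stirred; reaction started with peroxide at 10 μM final. Soret absorbance (418 nm) read every 0.1 s, converted to heme concentration via linear calibration (ε = 1.26 × 10⁵ M⁻¹ cm⁻¹); heme loss measured at completion (t = 30 s). n = 3.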

Assay [2] can be described thus: Induction of heme alkylation of Fe(II) heme assessed as adduct A472 absorbance change at completion of reaction at 10 uM in presence of 50% ACN-H2O with excess sodium dithionite under argon at 20 degC by spectrophotometry. Summed up: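 Reduced heme made from hemin (10 μM final) in 50% ACN-water (from 0.5 mM stock in 0.1 M NaOH) with excess sodium dithionite, argon-purged sealed cell, stirred at 20°C; peroxide added to 10 μM final. Product formation followed as A472, normalized to initial 418 nm heme absorbance; taken at completion (t = 30 s). n = 3.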

On to `O=C(O)[C@H]1CC[C@]2(CC1)OO[C@]1(O2)C2CC3CC(C2)CC1C3`, for which the concentration for half-maximal inhibition (IC50) (usually the concentration that inhibits the measured activity by half) in the assay on Plasmodium falciparum worked out at 49 nM. The inhibition (in general, the relative decrease from the control value, in per cent) in assay [1] amounted to 74%. The deltaA in assay [2] was 0.89.

Regarding `OC[C@H]1CC[C@@]2(CC1)OO[C@@]1(O2)C2CC3CC(C2)CC1C3`, the half-inhibitory concentration (IC50) in the assay on Plasmodium falciparum was determined as 2.6 nM. Also, the inhibition in assay [1] is 83%. In addition, in assay [2], the deltaA stood at 0.78.

`C[C@@]1(c2ccccc2)OOC2(O1)C1CC3CC(C1)CC2C3` (stereo partly drawn): the IC50 with Plasmodium falciparum is 10 nM. For the same compound, in assay [1], the inhibition came out at 67%. Besides, the deltaA in assay [2] turned out to be 0.63.

Take `c1ccc([C@@H]2OOC3(O2)C2CC4CC(C2)CC3C4)cc1` (stereo partly drawn): the IC50 with Plasmodium falciparum was 1500 nM. Further, the inhibition in assay [1] came out at 16%. For the same compound, the deltaA in assay [2] came out at 0.13.

Consider `O=C(O)C[C@H]1CC[C@]2(CC1)OO[C@]1(O2)C2CC3CC(C2)CC1C3`, for which it took 110 nM to reach half-maximal inhibition in the assay on Plasmodium falciparum (IC50). Also, the inhibition in assay [1] stood at 83%. The deltaA in assay [2] worked out at 0.87.

With `CO[C@H]1O[C@@H]2O[C@@]3(C)CC[C@H]4[C@H](C)CC[C@@H]([C@H]1C)[C@@]24OO3`, the inhibition in assay [1] was determined as 24%.

As to `C[C@@H]1CC[C@H]2[C@@H](C)C(=O)O[C@@H]3O[C@@]4(C)CC[C@@H]1[C@]32OO4`, the inhibition in assay [1] was 15%. Moreover, the deltaA in assay [2] amounted to 0.12.

As for `O=C1C2CC3CC1CC(C2)[C@]31OO[C@@]2(CCCCC2)O1`, the IC50 in the assay on Plasmodium falciparum came out at 20 nM. Also, the inhibition in assay [1] stood at 61%. Besides, the deltaA in assay [2] came to 0.57.

The compound `C[C@H]1[C@H](OC(=O)CCC(=O)O)O[C@@H]2O[C@@]3(C)CC[C@H]4[C@H](C)CC[C@@H]1[C@@]24OO3` [ARTESUNATE] came in with an IC50 in the assay on Plasmodium falciparum of 3.2 nM. Further, the inhibition in assay [1] was 44%. In addition, in assay [2], the deltaA was 0.39.

Take `c1ccc([C@H]2CC[C@]3(CC2)OO[C@]2(O3)C3CC4CC(C3)CC2C4)cc1`: in the assay on Plasmodium falciparum, the 50% inhibitory concentration (IC50) amounted to 6.5 nM. The inhibition in assay [1] came out at 77%. Further, the deltaA in assay [2] was found to be 0.79.

The compound `C1CCC2(CC1)OOC1(O2)C2CC3CC(C2)CC1C3` (stereo not drawn) returned an IC50 with Plasmodium falciparum of 3.8 nM. The inhibition in assay [1] turned out to be 86%. In addition, the deltaA in assay [2] worked out at 0.84.

Compound `CC(C)(C)[C@H]1CC[C@]2(CC1)OO[C@]1(O2)C2CC3CC(C2)CC1C3` showed an IC50 in the assay with Plasmodium falciparum of 200 nM. In assay [1], the inhibition amounted to 34%. The deltaA in assay [2] turned out to be 0.25.

In the case of `C1CCC2(CC1)OOC1(CCCCC1)O2`, the inhibition in assay [1] was 17%. Also, the deltaA in assay [2] turned out to be 0.03.

As for `CC1(C)CC[C@]2(CC1)OO[C@]1(O2)C2CC3CC(C2)CC1C3`, the half-maximal inhibitory concentration (IC50) in the assay on Plasmodium falciparum is 7.9 nM. In assay [1], the inhibition is 82%. For the same compound, in assay [2], the deltaA was 0.77.

The compound `CCC[C@H]1CC[C@]2(CC1)OO[C@]1(O2)C2CC3CC(C2)CC1C3` yielded a 50% inhibitory concentration (IC50) in the assay with Plasmodium falciparum of 3.6 nM. Further, in assay [1], the inhibition was 85%. In addition, the deltaA in assay [2] stood at 0.8.

Consider `CC(C)(O)[C@H]1CC[C@]2(CC1)OO[C@]1(O2)C2CC3CC(C2)CC1C3`, for which 210 nM corresponded to half-maximal inhibition in the assay on Plasmodium falciparum (IC50). The inhibition in assay [1] came to 30%. The deltaA in assay [2] is 0.23.

`Clc1ccc([C@H]2CC[C@]3(CC2)OO[C@]2(O3)C3CC4CC(C3)CC2C4)cc1` displayed an IC50 with Plasmodium falciparum of 20 nM. For the same compound, the inhibition in assay [1] was 84%. Further, in assay [2], the deltaA worked out at 0.84.

For `C[C@H]1[C@@H](O)O[C@@H]2O[C@@]3(C)CC[C@H]4[C@H](C)CC[C@@H]1[C@@]24OO3` [ARTENIMOL], the IC50 with Plasmodium falciparum came to 0.77 nM. Moreover, the inhibition in assay [1] amounted to 28%. Moreover, in assay [2], the deltaA came to 0.22.

Take `c1ccc(C2(c3ccccc3)CCC3(CC2)OOC2(O3)C3CC4CC(C3)CC2C4)cc1` (stereo not drawn): the inhibition in assay [1] came out at 11%. The deltaA in assay [2] was determined as 0.1.

As to `C1CC[C@]2(CC1)OO[C@]1(O2)C2CCCC1CCC2`, in the assay with Plasmodium falciparum, the IC50 came out at 340 nM. Besides, the inhibition in assay [1] is 9%. Moreover, the deltaA in assay [2] is 0.03.

`OC[C@H]1CC[C@]2(CC1)OO[C@]1(O2)C2CC3CC(C2)CC1C3` registered a half-inhibitory concentration (IC50) in the assay with Plasmodium falciparum of 2.8 nM. The inhibition in assay [1] worked out at 83%. For the same compound, the deltaA in assay [2] was 0.89.

`O=C1CCC2(CC1)OOC1(O2)C2CC3CC(C2)CC1C3` (stereo not drawn) gave an IC50 with Plasmodium falciparum of 1.7 nM. The inhibition in assay [1] worked out at 81%. For the same compound, the deltaA in assay [2] was 0.88.

As for `NC[C@H]1CC[C@]2(CC1)OOC1(O2)C2CC3CC(C2)CC1C3` (stereo partly drawn), in assay [1], the inhibition turned out to be 83%. Also, the deltaA in assay [2] was determined as 0.87.

As to `CC(C)(N)CNC(=O)C[C@H]1CC[C@]2(CC1)OO[C@]1(O2)C2CC3CC(C2)CC1C3`, in assay [1], the inhibition was 83%. The deltaA in assay [2] was determined as 0.89.

In the assay with Plasmodium falciparum, `O=S(=O)(O)OC[C@H]1CC[C@]2(CC1)OO[C@]1(O2)C2CC3CC(C2)CC1C3` displayed an IC50 of 250 nM. The inhibition in assay [1] turned out to be 81%. Also, in assay [2], the deltaA is 0.85.

For the origin of these results see ChEMBL document CHEMBL1255309, “Relationship between antimalarial activity and heme alkylation for spiro- and dispiro-1,2,4-trioxolane antimalarials” (Antimicrob Agents Chemother, 2008).
